In ChEMBL document CHEMBL4390639, “Design, Synthesis, and Biological Evaluation of Novel Allosteric Protein Disulfide Isomerase Inhibitors” (J Med Chem, 2019):
pIC50, pKd: −log10 of the molar value. The source made the active and inactive calls. The rule behind the calls is not given here.

Tests used:
[1] = test system: U-87 MG; test: Down regulation of PRLR gene expression in human U87MG cells at 16 uM incubated for 4 hrs followed by bromouridine addition during last 30 mins of incubation by TRIzol-reagent based Bru-Seq analysis relative to control; assay type: functional, U-87MG ATCC
Summary of the method: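 Bru-seq in U87MG cells treated at 16 μM for 4 h; 2 mM bromouridine present during the last 30 min. TRIzol total RNA, then anti-BrdU bead capture of labelled RNA and sequencing. Readout is RPKM traces versus DMSO control. Performed once.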

[2] = test system: U-87 MG; test: Up regulation of VEGFD gene expression in human U87MG cells at 16 uM incubated for 4 hrs followed by bromouridine addition during last 30 mins of incubation by TRIzol-reagent based Bru-Seq analysis relative to control; assay type: functional, U-87MG ATCC
[3] = Cytotoxicity against human NU04 cells assessed as inhibition of cell growth measured after 72 hrs by MTT assay; assay type: functional, cell-based; details: Homo sapiens, 72 h; read-out: IC50
Summary of the method: (§1)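 A172 and NU04 cells were seeded at 4000 cells/well and U87MG at 5000 cells/well, incubated overnight at 37 °C, 5% CO2, then exposed to compound or vehicle for 72 h. MTT (3 mg/mL) was added for 4 h, formazan was dissolved in DMSO, and absorbance was read at 570 nm. IC50 came from nonlinear regression; mean ± SD of at least three experiments.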

[4] = test system: A 172; test: Cytotoxicity against human A172 cells assessed as inhibition of cell growth measured after 72 hrs by MTT assay; assay type: functional, cell-based; details: Homo sapiens, A 172, 72 h; read-out: IC50; summary of the method: as §1
[5] = target: T1, Protein disulfide-isomerase (Homo sapiens, UniProt P07237); test: Inhibition of recombinant human N-terminal His-tagged PDI expressed in Escherichia coli BL21 (DE3) pLysS assessed as reduction in enzyme-mediated bovine insulin aggregation at 40 uM measured after 1 hr in presence of 1 to 2 mM NAC
Summary of the method: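 Compounds pretreated with NAC for 30 min at 37 °C, then added to the insulin reductase assay at final 40 μM compound with 0, 1, 2 or 5 mM NAC. The assay uses 0.4 μM PDI preincubated 1 h at 37 °C, then DTT and bovine insulin, read at 620 nm, with % activity at 80 min.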
Target sequence in this assay (P07237 18-508 limits assumed): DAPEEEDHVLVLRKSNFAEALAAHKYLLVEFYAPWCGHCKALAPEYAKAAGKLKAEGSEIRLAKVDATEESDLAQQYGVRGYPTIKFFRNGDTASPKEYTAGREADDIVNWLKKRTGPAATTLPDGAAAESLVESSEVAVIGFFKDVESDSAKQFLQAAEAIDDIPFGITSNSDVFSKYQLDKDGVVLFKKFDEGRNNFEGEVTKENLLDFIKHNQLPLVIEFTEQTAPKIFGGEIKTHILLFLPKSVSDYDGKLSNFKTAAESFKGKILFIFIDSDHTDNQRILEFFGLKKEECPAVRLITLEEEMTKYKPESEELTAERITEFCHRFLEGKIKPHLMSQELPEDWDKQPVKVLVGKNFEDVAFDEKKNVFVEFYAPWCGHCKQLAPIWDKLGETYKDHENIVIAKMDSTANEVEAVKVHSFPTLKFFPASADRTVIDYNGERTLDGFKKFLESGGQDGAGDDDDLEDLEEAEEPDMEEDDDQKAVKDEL

[6] = Therapeutic ratio of IC50 for HFF1 cells to IC50 for human NU04 cells
Summary of the method: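 Ratio of two growth-inhibition IC50s, HFF-1 normal human fibroblasts over NU04 glioma cells. Cells were grown as monolayers at 37 °C in 5% CO2, with NU04 seeded at 4000 cells/well. After overnight attachment, cells were exposed to compound or vehicle for 72 h. MTT (3 mg/mL) was added for 4 h, and formazan dissolved in DMSO was read at 570 nm. IC50s came from nonlinear regression of log concentration-response curves, with at least three independent experiments.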

[7] = test system: U-87 MG; test: Effect on PDI expression in human U87MG cells at 20 uM measured after 24 hrs by Western blot analysis; assay type: functional, cell-based; details: U-87MG ATCC
[8] = test system: Protein disulfide-isomerase (Homo sapiens), P07237 [C53S,C397S]; test: Binding affinity to recombinant human N-terminal His-tagged PDI C53S/C397S double mutant expressed in Escherichia coli BL21 (DE3) pLysS assessed as change in melting temperature at 100 uM by ROX dye based thermal shift assay
Summary of the method: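 Purified wild-type, C53S/C397S or H256A PDI at 0.5 mg/mL in 50 mM Tris, pH 7.0, with or without 100 μM compound, was mixed with ROX dye in a 20 µL well. DMSO (5% in buffer) was the control. Samples were heated 25–99 °C at 1 °C/min, and the Boltzmann melting temperature shift versus DMSO was reported. Mean ± SD of three experiments.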

[9] = test system: HFF-1; test: Cytotoxicity against HFF1 cells assessed as inhibition of cell growth measured after 72 hrs by MTT assay; assay type: cell-based; details: Homo sapiens, HFF-1, 72 h
Summary of the method: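 Cells grown as monolayers at 37 °C, 5% CO2, seeded and left overnight, then exposed to drug or vehicle for 72 h. MTT (20 μL of 3 mg/mL) added for 4 h, supernatant removed, formazan dissolved in DMSO, absorbance read at 570 nm. IC50 from nonlinear regression of log concentration–response curves; at least three independent experiments.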

[10] = test system: U-87 MG; test: Cytotoxicity against human U87MG cells assessed as inhibition of cell proliferation at <IC50 measured after 72 hrs by MTT assay relative to control; assay type: functional, U-87MG ATCC
[11] = test system: U-87 MG; test: Inhibition of colony formation in human U87MG cells […] by crystal violet staining based assay; assay type: functional, cell-based; details: U-87MG ATCC
Summary of the method: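 Clonogenicity: U87MG cells seeded at 200 cells/well, left overnight, treated 24 h, then medium replaced and cells grown ten days. Stained 30 min with crystal violet, washed, imaged; normalized well intensity from three independent experiments.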

[12] = target: T1, Protein disulfide-isomerase; test: Binding affinity to recombinant human N-terminal His-tagged PDI expressed in Escherichia coli BL21 (DE3) pLysS by ROX dye based thermal shift assay
Summary of the method: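 Thermal shift conditions: PDI (0.5 mg/mL, 50 mM Tris, pH 7.0) with ROX dye, heated 25–99 °C at 1 °C/min. […] Kd was fitted from melting-temperature change versus vehicle.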
Target sequence in this assay (P07237 whole entry): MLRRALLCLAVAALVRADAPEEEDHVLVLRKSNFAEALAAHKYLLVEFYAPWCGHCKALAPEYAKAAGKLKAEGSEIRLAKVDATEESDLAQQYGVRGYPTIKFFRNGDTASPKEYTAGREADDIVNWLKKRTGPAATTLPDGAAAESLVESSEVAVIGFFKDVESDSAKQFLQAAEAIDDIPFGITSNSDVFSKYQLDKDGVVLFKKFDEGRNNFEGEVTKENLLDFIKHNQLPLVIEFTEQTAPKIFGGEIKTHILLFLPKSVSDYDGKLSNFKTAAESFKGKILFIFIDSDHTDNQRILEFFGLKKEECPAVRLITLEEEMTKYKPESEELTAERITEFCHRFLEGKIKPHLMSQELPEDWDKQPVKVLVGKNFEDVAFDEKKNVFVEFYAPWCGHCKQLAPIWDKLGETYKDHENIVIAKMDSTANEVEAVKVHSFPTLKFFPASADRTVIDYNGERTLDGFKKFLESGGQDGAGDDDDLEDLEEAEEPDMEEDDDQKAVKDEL

[13] = test system: D54 cell line; test: Inhibition of colony formation in 1 to 6 Gy-irradiated human D54 cells at 1 uM measured after 10 to 12 days by crystal violet staining based assay; assay type: functional, cell-based
Summary of the method: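 D54 cells irradiated at 0, 1, 2, 4 or 6 Gy and plated immediately at 200–1000 cells/well according to dose. Treated with DMSO, 0.05 μM PACMA31 or 1 μM compounds, grown 10–12 days, then colonies stained with 0.1% crystal violet.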

[14] = test system: U-87 MG; test: Up regulation of GCNT3 gene expression in human U87MG cells at 10 uM incubated for 4 hrs followed by bromouridine addition during last 30 mins of incubation by TRIzol-reagent based Bru-Seq analysis relative to control; assay type: functional, U-87MG ATCC
Summary of the method: (§2)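 U87MG cells exposed to compound or DMSO vehicle for 4 h, with 2 mM bromouridine added for the final 30 min. Total RNA isolated with TRIzol; Bru-labelled nascent RNA captured on anti-BrdU antibody-conjugated magnetic beads and sequenced. Transcript abundance expressed as RPKM relative to DMSO. Experiment performed once.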

[15] = test system: U-87 MG; test: Down regulation of LRRC63 gene expression in human U87MG cells at 10 uM incubated for 4 hrs followed by bromouridine addition during last 30 mins of incubation by TRIzol-reagent based Bru-Seq analysis relative to control; assay type: functional, U-87MG ATCC
[16] = test system: U-87 MG; test: Up regulation of NUPR1 gene expression in human U87MG cells at 10 uM incubated for 4 hrs followed by bromouridine addition during last 30 mins of incubation by TRIzol-reagent based Bru-Seq analysis relative to control; assay type: functional, U-87MG ATCC; summary of the method: as §2
[17] = test system: U-87 MG; test: Down regulation of RAD51 gene expression in human U87MG cells at 10 uM incubated for 4 hrs followed by bromouridine addition during last 30 mins of incubation by TRIzol-reagent based Bru-Seq analysis; assay type: functional, cell-based; details: U-87MG ATCC
Summary of the method: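 Nascent transcription (Bru-seq) in U87MG cells: treatment at 10 μM for 4 h, with 2 mM bromouridine added for the final 30 min. Total RNA isolated with TRIzol; Bru-labelled RNA captured using anti-BrdU antibody on magnetic beads, then sequenced. Transcript traces reported as RPKM compared with DMSO-treated cells. Single experiment.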

Chain of Protein disulfide-isomerase (Homo sapiens), P07237 [C53S,C397S] (P07237 whole entry C53S/C397S): as the sequence (P07237 whole entry) above, with C53S, C397S counted along it

Row | SMILES | fold change (FC) [1] | fold change (FC) [2] | pIC50 [3] | pIC50 [4] | inhibition [5] | Ratio IC50 [6] | Activity [7] | Activity [8] | pIC50 [9] | inhibition (INH) [10] [%] | inhibition [11] | pKd [12] | inhibition [13] | fold change (FC) [14] | fold change (FC) [15] | fold change (FC) [16] | Activity [17]
1 | COC(=O)c1cccc(/C=C/C(=O)c2cccc(O)c2)c1 | 2.6 | 6.2 | 4.64 | 4.71 | Active | 0.77 | inactive | Active | 4.76 | >50 | Dose-dependent effect | – | – | – | – | – | –
2 | N#Cc1cccc(/C=C/C(=O)c2ccc(O)cc2)c1 | – | – | 4.80 | 4.77 | – | 5.8 | inactive | Active | 4.04 | – | Dose-dependent effect | 5.01 | Active | – | – | – | –
3 | O=C(/C=C/c1ccc(-c2cccnc2)cc1)c1cccc(O)c1 | – | – | 5.31 | 4.96 | – | 4.57 | inactive | Active | 4.65 | >50 | Dose-dependent effect | – | Active | – | – | – | –
4 | CCCCCN(CCCCC)S(=O)(=O)c1ccc(C(=O)/C=C/c2cccc(O)c2)cc1 | – | – | 5.12 | 4.95 | Active | 3.85 | inactive | Active | 4.53 | – | Dose-dependent effect | – | – | – | – | – | –
5 | CCCCCN(CCCCC)S(=O)(=O)c1ccc(C(=O)/C=C/c2cccc(C#N)c2)cc1 | – | – | 5.30 | 5.05 | – | 0.67 | inactive | – | 5.47 | – | Dose-dependent effect | – | – | 10 | 2.5 | 11.8 | Active
